Assay results as given in PMC2847151 (Neurogenetics, 2009).

Key:
[1] = test system: Pmp22 expression; conditions: peripheral nerves of Pmp22 transgenic rats; ref [31]; cited from earlier work
[2] = test system: Pmp22 transgenic rats; conditions: progesterone antagonist, ref [31]; cited from earlier work
[3] = test system: Med25 expression; assay: Med25 qRT-PCR expression in sciatic nerve of treated Pmp22 transgenic; type: in vivo, rat
Outline: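 Pmp22-transgenic rats received a progestin diet (20 mg/kg), a progesterone-receptor antagonist, or placebo (12, 12 and 8 animals). RNA was Trizol-extracted from sciatic nerve. Med25 was quantified by TaqMan qRT-PCR with unlabelled forward/reverse primers and a 5′-FAM probe, in triplicate, normalised to 18S rRNA run in parallel. Runs were repeated with GAPDH as the internal control.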

[4] = test system: SH3 domain of the Src-family kinase Lck (LckSH3); assay: Fluorescence titration binding of synthetic MED25 peptides to Lck SH3; conditions: AblSH3 vs LckSH3
[5] = target: SH3 domain of Abl (AblSH3) (Homo sapiens, UniProt P00519); assay: Fluorescence titration binding of synthetic MED25 peptides to Abl SH3
Chain of SH3 domain of Abl (AblSH3) (P00519 61-121 limits assumed): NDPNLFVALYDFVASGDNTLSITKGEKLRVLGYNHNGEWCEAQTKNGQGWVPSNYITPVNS

[6] = target: SH3 domain of the Src-family kinase Lck (LckSH3) (Homo sapiens, UniProt P06239); assay: Fluorescence titration binding of synthetic MED25 peptides to Lck SH3
Chain of SH3 domain of the Src-family kinase Lck (LckSH3) (Homo sapiens, UniProt P06239) (P06239 61-121 limits assumed): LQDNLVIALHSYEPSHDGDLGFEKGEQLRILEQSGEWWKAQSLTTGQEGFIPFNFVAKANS

In the case of `CN(C)c1ccc([C@H]2C[C@]3(C)[C@@H](CC[C@]3(O)CCCO)[C@@H]3CCC4=CC(=O)CCC4=C32)cc1` [onapristone], the Pmp22 expression [1] is given as “decreases its expression”, the phenotype [2] is given as “improvement of the phenotype” and the “Med25 expression after treatment” value ([3]; Pmp22^++/+ rats, onapristone) is given as “no significant reducing effect”.

For `CC(=O)[C@H]1CC[C@H]2[C@@H]3CCC4=CC(=O)CC[C@]4(C)[C@H]3CC[C@]12C` [progesterone], the Pmp22 expression [1] is given as “increases Pmp22 expression” and the “Med25 expression after treatment” value ([3]; Pmp22^++/+ male rats, progesterone 20 mg/kg diet) is given as “further increase of the Med25 expression”.

With “Ac-QLPPGPPGAPKPPPAS-NH2 [wild-type MED25, Ac-QLPPGPPGAPKPPPAS-CONH2]” the “binding affinity Abl SH3 compared with Lck SH3 (specificity)” value [4] was “significantly stronger to Abl than to Lck”.

In the case of “Ac-QLPPGPPGVPKPPPAS-NH2 [mutant, Ac-QLPPGPPGVPKPPPAS-CONH2]”, the Kd [5] is reported as 2.91 ± 0.66 µM, the “affinity for Abl SH3, effect of mutation” value ([5]; mutant vs wild-type peptide) is reported as “almost unaltered by the mutation” and the “binding affinity Abl SH3 compared with Lck SH3 (specificity)” value [4] is reported as “very similar affinity”. The Kd [6] was 5.38 ± 1.05 µM.
